Data from ChEMBL document CHEMBL1121770, “Substituted imidazo[2,3-alpha]pyridine-2-carbamate anthelmintics” (1981).

How the values were obtained:
Type in all cases: functional
Mus musculus [1] = assay: Compound was administered at 125 p.p.m. in the diet of mice, for percent reduction of Nematospiroides dubius in mice
Outline: (§1)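 Mouse infection test run by Baker's method, three mice per treated group. Worm counts are averaged per mouse, and percent reduction is derived from them. Reductions below 20% are recorded as 0.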

Mus musculus [2] = assay: Compound was administered at 62.5 p.p.m. in the diet of mice, for percent reduction of Nematospiroides dubius in mice; outline: as §1
Mus musculus [3] = assay: Compound was administered at 250 p.p.m. in the diet of mice, for percent reduction of Nematospiroides dubius in mice; outline: as §1
Mus musculus [4] = assay: Compound was administered at 500 p.p.m. in the diet of mice, for percent reduction of Nematospiroides dubius in mice; outline: as §1
Mus musculus [5] = assay: Compound was administered at 1000 p.p.m. in the diet of mice, for percent reduction of Nematospiroides dubius in mice; outline: as §1

SMILES	Reduction (Mus musculus [1]) [%]	Reduction (Mus musculus [2]) [%]	Reduction (Mus musculus [3]) [%]	Reduction (Mus musculus [4]) [%]	Reduction (Mus musculus [5]) [%]
COC(=O)Nc1cn2cc([S+]([O-])c3ccccc3)ccc2n1 (centres undefined)	100	35			
CCCSc1ccc2nc(NC(=O)OC)cn2c1	74	0	100		
COC(=O)Nc1nc2cc(C(Cl)=C(Cl)Cl)ccc2[nH]1	69	57	99		
CC(C)OC(=O)Nc1ccc2[nH]c(-c3cscn3)nc2c1 [CAMBENDAZOLE]	0	0	73	100	
COC(=O)Nc1cn2cc(Sc3ccccc3)ccc2n1	38	0	98	100	
COC(=O)Nc1cn2ccccc2n1				0	54
COC(=O)Nc1cn2cc(C(=O)c3ccccc3)ccc2n1				0	0
CCCOc1ccc2nc(NC(=O)OC)cn2c1	44	0	74		
COC(=O)Nc1cn2cc(C(Cl)=C(Cl)Cl)ccc2n1	94	94			
c1ccc2[nH]c(-c3cscn3)nc2c1 [THIABENDAZOLE]	0		26	86	100
